The source made the active and inactive calls. No cut-off for these calls is given here.
Columns and labels:
Schistosoma mansoni [1] = assay: Antischistosomal activity against adult male Schistosoma mansoni assessed as morphological alterations in anterior and posterior regions at 20 uM incubated for 48 hrs by scanning electron microscopy analysis; format: functional, organism-based
How it was run: (§1)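 Adult couples were taken by perfusion into supplemented RPMI, one couple per well, and adapted 2 h at 37°C, 5% CO2. They were exposed to 20 μM GSK343 or 0.1% DMSO for 24 and 48 h. Fixation used modified Karnovsky with osmium post-fix, followed by ethanol dehydration, critical-point drying, gold sputtering and scanning electron microscopy of tegument surfaces.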

Schistosoma mansoni [2] = assay: Antischistosomal activity against Schistosoma mansoni assessed as length of schistosomula at 20 uM incubated for 24 to 48 hrs by scanning electron microscopy analysis (reference value: […]); format: functional; settings: time 24-48 hrs
How it was run: (§2)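 Newly transformed schistosomula were held 16 h in M169 with 2% FBS, serotonin, hypoxanthine, hydrocortisone, triiodothyronine and antibiotics at 37°C, 5% CO2, at 2,000 per well. They were then exposed to 20 μM GSK343 or 0.1% DMSO for 24 and 48 h. Fixation was modified Karnovsky (pH 7.4) with 1% osmium post-fix, then ethanol dehydration, critical-point drying, gold coating and SEM. Lengths came from three experiments, each with 20 schistosomula.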

Schistosoma mansoni [3] = assay: Antischistosomal activity against Schistosoma mansoni assessed as developmental changes at 20 uM incubated for 24 hrs by scanning electron microscopy analysis; format: functional, organism-based; how it was run: as §2
Schistosoma mansoni [4] = assay: Antischistosomal activity against adult female Schistosoma mansoni assessed as presence of blisters in dorsal region at 20 uM incubated for 24 to 48 hrs by scanning electron microscopy analysis; format: functional, organism-based; settings: time 24-48 hrs; how it was run: as §1
Schistosoma mansoni [5] = assay: Antischistosomal activity against female Schistosoma mansoni assessed as down-regulated ESP mRNA level at 20 uM incubated for 48 hrs by RT-qPCR analysis; format: functional, organism-based
How it was run: (§3)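 Schistosomula (supplemented M169) or adult worms (supplemented RPMI) were treated 48 h with 20 μM GSK343 or 0.1% DMSO at 37°C, 5% CO2. qPCR normalizer genes were chosen from RNA-seq data as those with TPM >1 and a treated/control ratio of 0.9–1.1 that were not differentially expressed. Relative expression was calculated by comparative Ct; significance by t-test.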

Schistosoma mansoni [6] = assay: Antischistosomal activity against juvenile Schistosoma mansoni assessed as destroyed oral sucker at 20 to 50 uM incubated for 48 hrs by scanning electron microscopy analysis; format: functional, organism-based; settings: in the assay text read “at 50 uM” for “at 20 to 50 uM”
How it was run: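 Juvenile worms recovered by perfusion, five per well in supplemented RPMI (10% FBS, antibiotics, 37°C, 5% CO2), 2 h adaptation, then exposed 48 h to compound or 0.1% DMSO. Fixed in modified Karnovsky reagent (pH 7.4), washed in cacodylate buffer, post-fixed 1 h in 1% osmium tetroxide, ethanol-dehydrated, critical-point dried, gold-sputtered and imaged by scanning electron microscopy.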

Schistosoma mansoni [7] = assay: Antischistosomal activity against Schistosoma mansoni assessed as down-regulated FGFR substrate 3 mRNA level in schistosomula at 20 uM incubated for 48 hrs by RT-qPCR analysis; format: functional, organism-based; how it was run: as §3
Schistosoma mansoni [8] = assay: Induction of apoptosis in Schistosoma mansoni assessed as DNA fragmentation at 20 uM incubated for 72 hrs by TUNEL staining based inverted microscope analysis; format: functional, organism-based
How it was run: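 Schistosomula, 2,000 per well in supplemented M169 after 16 h pre-culture, exposed 72 h to compound or DMSO, then fixed 60 min, permeabilized and TUNEL-labelled for DNA strand breaks. Mounted with DAPI counterstain and imaged by ApoTome fluorescence microscopy at 40× objective.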

Schistosoma mansoni [9] = assay: Antischistosomal activity against Schistosoma mansoni assessed as lower growth rate at 20 uM incubated for 24 to 48 hrs by scanning electron microscopy analysis; format: functional; settings: time 24-48 hrs; how it was run: as §2
Schistosoma mansoni [10] = assay: Antischistosomal activity against Schistosoma mansoni assessed as down-regulated Glucose transport protein mRNA level in schistosomula at 20 uM incubated for 48 hrs by RT-qPCR analysis; format: functional, organism-based; how it was run: as §3
Schistosoma mansoni [11] = assay: Antischistosomal activity against adult Schistosoma mansoni assessed as increased H3K27ac level at 20 uM incubated for 48 hrs by Western blotting analysis; format: functional, organism-based
How it was run: (§4)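 Fifty adult worm pairs were treated 48 h with 20 μM GSK343 or vehicle in supplemented RPMI/10% FBS, then lysed in Triton buffer. Nuclear pellets were acid-extracted overnight in 0.25 M HCl at 4°C and histones were TCA-concentrated. 10 μg went on 15% SDS-PAGE and nitrocellulose, probed with anti-H3K27me3, K9ac, K27ac or K4me3, then IRDye secondaries; infrared densitometry was normalized to anti-H3. Three biological replicates; t-test.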

Schistosoma mansoni [12] = assay: Cytotoxicity against Schistosoma mansoni assessed as decrease in viability at 20 uM incubated for 5 days by CellTiter-Glo Luminescent assay relative to control; format: functional; settings: time 5 day
How it was run: (§5)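 Newly transformed schistosomula pre-cultured 16 h in M169 with 2% FBS, serotonin, hypoxanthine, hydrocortisone, triiodothyronine and antibiotics at 37°C, 5% CO2, then 100–120 per well exposed up to 5 days to compound or 0.1% DMSO. ATP in intact larvae read by luminescence, expressed as % of vehicle; three replicate experiments, two-way ANOVA.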

Schistosoma mansoni [13] = assay: Antischistosomal activity against adult Schistosoma mansoni assessed as increased H3K9ac level at 20 uM incubated for 48 hrs by Western blotting analysis; format: functional, organism-based; how it was run: as §4
Schistosoma mansoni [14] = assay: Antischistosomal activity against Schistosoma mansoni assessed as down-regulated Val7 mRNA level in schistosomula at 20 uM incubated for 48 hrs by RT-qPCR analysis; format: functional, organism-based; how it was run: as §3
Schistosoma mansoni [15] = assay: Antischistosomal activity against female Schistosoma mansoni assessed as down-regulated Tyrosinase 1 mRNA level at 20 uM incubated for 48 hrs by RT-qPCR analysis; format: functional, organism-based; how it was run: as §3
Schistosoma mansoni [16] = assay: Antischistosomal activity against adult Schistosoma mansoni assessed as decreased H3K27me3 level at 20 uM incubated for 48 hrs by Western blotting analysis; format: functional, organism-based; how it was run: as §4
Schistosoma mansoni [17] = assay: Antischistosomal activity against female Schistosoma mansoni assessed as down-regulated EEFB1 mRNA level at 20 uM incubated for 48 hrs by RT-qPCR analysis; format: functional, organism-based; how it was run: as §3
Schistosoma mansoni [18] = assay: Cytotoxicity against Schistosoma mansoni assessed as decrease in viability at 20 uM incubated for 2 days relative to control; settings: time 2 day
Schistosoma mansoni [19] = assay: Antischistosomal activity against adult female Schistosoma mansoni assessed as presence of fissures in egg shell at 20 uM incubated for 24 to 48 hrs by scanning electron microscopy analysis; format: functional, organism-based; settings: time 24-48 hrs
How it was run: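 Eggs released by couples kept 24 or 48 h with 20 μM GSK343 or 0.1% DMSO in supplemented RPMI were fixed in modified Karnovsky with osmium post-fix. They were dehydrated, critical-point dried, gold-coated and imaged by SEM; total egg area dimension was measured.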

Schistosoma mansoni [20] = assay: Antischistosomal activity against Schistosoma mansoni assessed as down-regulated DNAse II protein mRNA level in schistosomula at 20 uM incubated for 48 hrs by RT-qPCR analysis; format: functional, organism-based; how it was run: as §3
Schistosoma mansoni [21] = assay: Antischistosomal activity against adult female Schistosoma mansoni assessed as presence of peeling in dorsal region at 20 uM incubated for 24 to 48 hrs by scanning electron microscopy analysis; format: functional, organism-based; settings: time 24-48 hrs; how it was run: as §1
Schistosoma mansoni [22] = assay: Cytotoxicity against Schistosoma mansoni assessed as reduction in total ATP content at 20 uM incubated for 2 days by CellTiter-Glo Luminescent assay relative to control; format: functional; parameters: scale not given: the % may be the effect or the level left; settings: time 2 day; how it was run: as §5

For `CCCc1cc(C)[nH]c(=O)c1CNC(=O)c1cc(-c2ccnc(N3CCN(C)CC3)c2)cc2c1cnn2C(C)C`, the Activity (Schistosoma mansoni [1]) was “inactive”, the Activity (Schistosoma mansoni [2]) was 74 µm and the Activity (Schistosoma mansoni [3]) was “inactive”. The Activity (Schistosoma mansoni [4]) was “Active”, the Activity (Schistosoma mansoni [5]) was “Active” and the Activity (Schistosoma mansoni [6]) was “Active”. The Activity (Schistosoma mansoni [7]) was “Active”, the Activity (Schistosoma mansoni [8]) was “Active” and the “fold change (FC)” value (Schistosoma mansoni [9]) was 4. For the same compound, the Activity (Schistosoma mansoni [10]) was “Active”, the Activity (Schistosoma mansoni [11]) was “Active” and the Activity (Schistosoma mansoni [12]) was 70%. The Activity (Schistosoma mansoni [13]) was “Active”, the Activity (Schistosoma mansoni [14]) was “Active” and the Activity (Schistosoma mansoni [15]) was “Active”. For the same compound, the Activity (Schistosoma mansoni [16]) was “Active”, the Activity (Schistosoma mansoni [17]) was “Active” and the Activity (Schistosoma mansoni [18]) was <20%. The Activity (Schistosoma mansoni [19]) was “Active”, the Activity (Schistosoma mansoni [20]) was “Active” and the Activity (Schistosoma mansoni [21]) was “Active”. The Activity (Schistosoma mansoni [22]) was 40%.

From ChEMBL document CHEMBL5715959, “Inhibition of histone methyltransferase EZH2 in Schistosoma mansoni in vitro by GSK343 reduces egg laying and decreases the expression of genes implicated in DNA replication and noncoding RNA metabolism” (2018)
